# ChEMBL document CHEMBL1123757, “Selective thromboxane synthetase inhibitors and antihypertensive agents. New derivatives of 4-hydrazino-5H-pyridazino[4,5-b]indole, 4-hydrazinopyridazino[4,5-a]indole, and related compounds” (J Med Chem, 1987)
# Columns and labels:
# Rattus norvegicus [1] = experiment: Percent increase in cardiac rhythm, directly measured on carotid (iv on the jugular vein) of spontaneously hypertensive rats at 1 mg/kg after 30 minutes; type: functional, Heart
# How it was run: (§1)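 Anesthetized (sodium pentobarbital, 70 mg/kg) male and female Okamoto SHR, 8 weeks old, 300–350 g. Given iv into the jugular vein in normal saline. Arterial pressure and cardiac rhythm are recorded directly from the carotid by polygraph at set times after dosing. Each is expressed as percent change from the pre-dose control value.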
# Cavia porcellus [2] = experiment: Ex vivo inhibition of platelet aggregation induced by ADP-II at 100 mg/kg; type: functional
# How it was run: (§2)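 Fasted male or female guinea pigs (250–300 g, five per group) dosed orally in normal saline or saline with 0.2% (carboxymethyl)cellulose/1.0% Tween 80; controls given vehicle. Under ether, cardiac blood collected into 3.8% citrate. PRP adjusted to […] and aggregation induced by ADP (second wave) or AA, read by absorbance aggregometry. PGE2 and TXB2 measured by RIA.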
# Cavia porcellus [3] = experiment: Ex vivo inhibition of platelet aggregation induced by AA at 100 mg/kg; type: functional; how it was run: as §2
# Rattus norvegicus [4] = experiment: Antihypertensive activity in spontaneously hypertensive rats (SHR) measured by percentage fall in arterial pressure (AP) at a dose of 25 mg/kg administered perorally at 1 h; type: functional, Artery; conditions: route oral
# How it was run: (§3)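 Oral dosing at 2.5 mL/kg to unanesthetized male and female Okamoto-strain SHR (8 weeks old, 300–350 g, systolic pressure ≥190 mmHg, heart rate 400–650 beats/min), five per dose. Vehicle was normal saline or saline with 0.2% (carboxymethyl)cellulose and 1.0% Tween 80. AP measured on the tail by mechanical transduction at set times; expressed as percentage fall from control.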
# Rattus norvegicus [5] = experiment: Percent fall in systolic blood pressure, directly measured on carotid (iv on the jugular vein) of spontaneously hypertensive rats at 1 mg/kg after 240 minutes; type: functional, Artery; how it was run: as §1
# Rattus norvegicus [6] = experiment: Percent fall in systolic blood pressure, directly measured on carotid (iv on the jugular vein) of spontaneously hypertensive rats at 1 mg/kg after 60 minutes; type: functional, Artery; how it was run: as §1
# Rattus norvegicus [7] = experiment: Antihypertensive activity in spontaneously hypertensive rats (SHR) measured by percentage fall in arterial pressure (AP) at 5 mg/kg administered intraperitoneally at 24 h; type: functional, Artery; conditions: route intraperitoneal
# How it was run: (§4)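 Unanesthetized Okamoto-strain SHR, male and female, 8 weeks old, 300–350 g, systolic pressure ≥190 mmHg, heart rate 400–650 beats/min; five animals per dose. Given ip at 2.5 mL/kg, dissolved or suspended in normal saline or saline with 0.2% (carboxymethyl)cellulose and 1.0% Tween 80. Tail AP and CR recorded by mechanical transduction at set times; reported as percentage fall from control.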
# Rattus norvegicus [8] = experiment: Percent fall in systolic blood pressure, directly measured on carotid (iv on the jugular vein) of spontaneously hypertensive rats at 1 mg/kg after 5 minutes; type: functional, Artery; how it was run: as §1
# Rattus norvegicus [9] = experiment: Antihypertensive activity in spontaneously hypertensive rats (SHR) measured by percentage fall in cardiac rhythm (CR) at 25 mg/kg administered intraperitoneally at 1 h; type: functional, Heart; conditions: route intraperitoneal; how it was run: as §4
# Cavia porcellus [10] = experiment: Effect on thromboxane synthetase activity (ex vivo) at 100 mg/kg expressed as percent increase in PGE-2; type: functional; how it was run: as §2
# Rattus norvegicus [11] = experiment: Percent fall in systolic blood pressure, directly measured on carotid (iv on the jugular vein) of spontaneously hypertensive rats at 1 mg/kg after 30 minutes; type: functional, Artery; how it was run: as §1
# Rattus norvegicus [12] = experiment: Antihypertensive activity in spontaneously hypertensive rats (SHR) measured by percentage fall in arterial pressure (AP) at 25 mg/kg administered intraperitoneally at 3 h; type: functional, Artery; conditions: route intraperitoneal; how it was run: as §4
# Homo sapiens [13] = organism: Homo sapiens; experiment: In vitro inhibition of platelet aggregation induced by ADP-II (PRP incubated for 5 minutes at 37 degree C) at 10e-5 M; type: functional
# How it was run: (§5)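 Human venous blood anticoagulated with 3.8% sodium citrate (1:9). PRP from centrifugation at 800 rpm for 10 min at room temperature. Count adjusted with PPP to […]. Compound in saline with 10% ethylene glycol is added to PRP and incubated at 37 °C before the agonist. Agonists: ADP 2×10^-5 M, AA 0.6 mM, PGH2 2.8 μM, adrenaline 0.6 μM. Born absorbance aggregometry; n = 5.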
# Rattus norvegicus [14] = experiment: Antihypertensive activity in spontaneously hypertensive rats (SHR) measured by percentage fall in arterial pressure (AP) at 1 mg/kg administered intraperitoneally at 1 h; type: functional, Artery; conditions: route intraperitoneal; how it was run: as §4
# Rattus norvegicus [15] = experiment: Antihypertensive activity in spontaneously hypertensive rats (SHR) measured by percentage fall in cardiac rhythm (CR) at 25 mg/kg administered perorally at 3 h; type: functional, Heart; conditions: route oral
# How it was run: (§6)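 Conscious SHR (Okamoto strain), 8 weeks old, male and female, 300–350 g, systolic BP ≥190 mmHg, CR 400–650 beats/min. Given ip or po at 2.5 mL/kg in normal saline or saline with 0.2% (carboxymethyl)cellulose and 1.0% Tween 80. Tail AP and CR recorded by mechanical transduction at 1, 3, 5 and 24 h, five animals per dose. Effect expressed as % fall versus control.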
# Rattus norvegicus [16] = experiment: Antihypertensive activity in spontaneously hypertensive rats (SHR) measured by percentage fall in arterial pressure (AP) at 1 mg/kg administered intraperitoneally at 3 h; type: functional, Artery; conditions: route intraperitoneal; how it was run: as §4
# Rattus norvegicus [17] = experiment: Percent increase in cardiac rhythm, directly measured on carotid (iv on the jugular vein) of spontaneously hypertensive rats at 1 mg/kg after 60 minutes; type: functional, Heart; how it was run: as §1
# Rattus norvegicus [18] = experiment: Antihypertensive activity in spontaneously hypertensive rats (SHR) measured by percentage fall in arterial pressure (AP) at 25 mg/kg administered perorally at 3 h; type: functional, Artery; conditions: route oral; how it was run: as §3
# Rattus norvegicus [19] = experiment: Antihypertensive activity in spontaneously hypertensive rats (SHR) measured by percentage fall in arterial pressure (AP) at 5 mg/kg administered intraperitoneally at 1 h; type: functional, Artery; conditions: route intraperitoneal; how it was run: as §4
# Homo sapiens [20] = organism: Homo sapiens; experiment: In vitro inhibition of platelet aggregation induced by PGH-2 (PRP incubated for 60 minutes at 37 degree C) at 10e-5 M; type: functional; conditions: 1 h; how it was run: as §5
# Rattus norvegicus [21] = experiment: Antihypertensive activity in spontaneously hypertensive rats (SHR) measured by percentage fall in arterial pressure (AP) at 25 mg/kg administered intraperitoneally at 24 h; type: functional, Artery; conditions: route intraperitoneal; how it was run: as §4
# Rattus norvegicus [22] = experiment: Antihypertensive activity in spontaneously hypertensive rats (SHR) measured by percentage fall in arterial pressure (AP) at 5 mg/kg administered intraperitoneally at 5 h; type: functional, Artery; conditions: route intraperitoneal; how it was run: as §4
# Rattus norvegicus [23] = experiment: Antihypertensive activity in spontaneously hypertensive rats (SHR) measured by percentage fall in cardiac rhythm (CR) at 5 mg/kg administered intraperitoneally at 5 h; type: functional, Heart; conditions: route intraperitoneal; how it was run: as §6
# Rattus norvegicus [24] = experiment: Antihypertensive activity in spontaneously hypertensive rats (SHR) measured by percentage fall in cardiac rhythm (CR) at 1 mg/kg administered intraperitoneally at 3 h; type: functional, Heart; conditions: route intraperitoneal; how it was run: as §4
# Rattus norvegicus [25] = experiment: Antihypertensive activity in spontaneously hypertensive rats (SHR) measured by percentage fall in cardiac rhythm (CR) at 25 mg/kg administered perorally at 5 h; type: functional, Heart; conditions: route oral; how it was run: as §6
# Rattus norvegicus [26] = experiment: Antihypertensive activity in spontaneously hypertensive rats (SHR) measured by percentage fall in arterial pressure (AP) at 5 mg/kg administered intraperitoneally at 3 h; type: functional, Artery; conditions: route intraperitoneal; how it was run: as §4
# Homo sapiens [27] = organism: Homo sapiens; experiment: In vitro inhibition of platelet aggregation induced by DD (PRP incubated for 5 minutes at 37 degree C) at 10e-5 M; type: functional; how it was run: as §5
smiles,measurement,setting,value
COc1ccc2[nH]c3c(NN)nncc3c2c1.Cl,Increase,Rattus norvegicus [1],12%
same,inhibition in vivo at 100 mg/kg,Cavia porcellus [2],100%
same,inhibition in vivo at 100 mg/kg,Cavia porcellus [3],100%
same,Decrease in AP,Rattus norvegicus [4],50%
same,Decrease in blood pressure,Rattus norvegicus [5],30%
same,Decrease in blood pressure,Rattus norvegicus [6],60%
same,Decrease in AP,Rattus norvegicus [7],9%
same,Decrease in blood pressure,Rattus norvegicus [8],30%
same,Decrease in CR,Rattus norvegicus [9],22%
same,Increase,Cavia porcellus [10],35%
same,Decrease in blood pressure,Rattus norvegicus [11],40%
same,Decrease in AP,Rattus norvegicus [12],57%
same,inhibition at 10 µM,Homo sapiens [13],100%
same,Decrease in AP,Rattus norvegicus [14],32%
same,Decrease in CR,Rattus norvegicus [15],-14%
same,Decrease in AP,Rattus norvegicus [16],5%
same,Increase,Rattus norvegicus [17],10%
same,Decrease in AP,Rattus norvegicus [18],40%
same,Decrease in AP,Rattus norvegicus [19],50%
same,inhibition at 10 µM,Homo sapiens [20],100%
same,Decrease in AP,Rattus norvegicus [21],10%
same,Decrease in AP,Rattus norvegicus [22],26%
same,Decrease in CR,Rattus norvegicus [23],-6%
same,Decrease in CR,Rattus norvegicus [24],8%
same,Decrease in CR,Rattus norvegicus [25],-14%
same,Decrease in AP,Rattus norvegicus [26],35%
same,inhibition at 10 µM,Homo sapiens [27],100%
